Test results reported in ChEMBL document CHEMBL1649563, “Nukacin ISK-1, a bacteriostatic lantibiotic” (2009).
Values after ≈ are worked out from the molar mass of the structure shown. Active and inactive are the calls of the source. The calls are words filed in the database; no cut-off is given here.

What was measured:
Bacillus subtilis [1] = test: Antibacterial activity against Bacillus subtilis JCM 1465 assessed as dissipation of membrane potential by fluorescence assay; assay type: functional, organism-based
Lactobacillus sakei [2] = test: Bacteriostatic against Lactobacillus sakei JCM 1157 assessed as lysis of cell after 24 hrs by spectrophotometry; assay type: functional; settings: Latilactobacillus sakei
Bacillus subtilis [3] = test: Antibacterial activity against Bacillus subtilis JCM 1465; assay type: functional
Procedure, shortened: (§1)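 Spot-on-lawn method against each indicator strain, giving MIC. Activity determined at least twice per lantibiotic.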

Micrococcus luteus = test: Antibacterial activity against Micrococcus luteus IFO 12708; assay type: functional; procedure, shortened: as §1
Lactobacillus sakei [4] = test: Antibacterial activity against Lactobacillus sakei JCM 1157; assay type: functional; settings: Latilactobacillus sakei; procedure, shortened: as §1
Lactobacillus sakei [5] = test: Bacteriostatic against Lactobacillus sakei JCM 1157 assessed as decrease in cell viability after 24 hrs by turbidity assay; assay type: functional; settings: Latilactobacillus sakei
Bacillus subtilis [6] = test: Antibacterial activity against Bacillus subtilis JCM 1465 assessed as decrease in bacterial cell wall thickness by microscopy; assay type: functional, organism-based
Procedure, shortened: (§2)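 B. subtilis JCM 1465T treated at 10× MIC for 90 min against an untreated control, then prepared for transmission electron microscopy. Longitudinal and cross sections examined.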

Bacillus subtilis [7] = test: Antibacterial activity against Bacillus subtilis JCM 1465 assessed as single arrangement of initial stage of septal orientation by microscopy; assay type: functional, organism-based; procedure, shortened: as §2
Staphylococcus carnosus = test: Antibacterial activity against Staphylococcus carnosus TM300; assay type: functional; procedure, shortened: as §1
Lactococcus lactis = test: Antibacterial activity against Lactococcus lactis ATCC 19435; assay type: functional; procedure, shortened: as §1
Listeria innocua = test: Antibacterial activity against Listeria innocua ATCC 33090; assay type: functional; procedure, shortened: as §1
Enterococcus faecalis = test: Antibacterial activity against Enterococcus faecalis TUA 1344L; assay type: functional; procedure, shortened: as §1
Bacillus subtilis [8] = test: Antibacterial activity against Bacillus subtilis JCM 1465 assessed as induction of pore formation-associated efflux of ATP by fluorescence assay; assay type: functional, organism-based
Procedure, shortened: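 ATP efflux from B. subtilis JCM 1465T cells treated with lantibiotic at 10× MIC, detected with a Lucifer-HS ATP detection kit. Run twice, representative data shown.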

Bacillus subtilis [9] = test: Antibacterial activity against Bacillus subtilis JCM 1465 assessed as induction of pore formation-associated efflux of K+ ion by fluorescence assay; assay type: functional, organism-based
Procedure, shortened: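 K+ efflux from B. subtilis JCM 1465T cells exposed to lantibiotic at 10× MIC, measured with potassium-binding benzofuran isophthalate-AM (PBFI). Expressed relative to total K+ released after adding 1 μM nisin (100%). Run twice.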

Bacillus subtilis [10] = test: Antibacterial activity against Bacillus subtilis JCM 1465 assessed as detachment of plasma membrane from cell wall by microscopy; assay type: functional, organism-based; procedure, shortened: as §2
Cell membrane = test: Binding affinity to cell membrane of Bacillus subtilis JCM 1465 assessed as dissipation of nisin A-induced membrane potential
[11] = test system: Lactiplantibacillus plantarum; test: Antibacterial activity against Lactobacillus plantarum ATCC 14617; assay type: functional; settings: ATCC 14917, in the assay text read “ATCC 14917” for “ATCC 14617”; procedure, shortened: as §1

Structure (SMILES) | Activity (Bacillus subtilis [1]) | Activity (Lactobacillus sakei [2]) | MIC (Bacillus subtilis [3]) | MIC (Micrococcus luteus) | MIC (Lactobacillus sakei [4]) | Activity (Lactobacillus sakei [5]) | Activity (Bacillus subtilis [6]) | Activity (Bacillus subtilis [7]) | MIC (Staphylococcus carnosus) | MIC (Lactococcus lactis) | MIC (Listeria innocua) | MIC (Enterococcus faecalis) | Activity (Bacillus subtilis [8]) | Activity (Bacillus subtilis [9]) | Activity (Bacillus subtilis [10]) | Activity (Cell membrane) | MIC [11]
C/C=C1\NC(=O)[C@H](Cc2ccccc2)NC(=O)[C@H](C(C)C)NC(=O)[C@H](Cc2ccccc2)NC(=O)[C@H](CCC(N)=O)NC(=O)[C@H](Cc2ccccc2)NC(=O)[C@@H]2CSC[C@@H](C(=O)N[C@@H](CO)C(=O)O)NC(=O)[C@H](CSC[C@@H]3NC(=O)[C@H](C(C)C)NC(=O)[C@@H](NC(=O)[C@@H]4CCCN4C(=O)[C@@H](NC(=O)[C@@H](NC(=O)CNC(=O)[C@H](CO)NC(=O)[C@H](CCCCN)NC(=O)[C@H](CCCCN)NC(=O)[C@@H](N)CCCCN)C(C)C)[C@@H](C)CC)[C@H](C)SC[C@H](NC(=O)[C@H](CC(=O)O)NC(=O)[C@H](Cc4cnc[nH]4)NC3=O)C(=O)N[C@@H](Cc3cnc[nH]3)C(=O)N[C@@H](CCSC)C(=O)N[C@@H](CC(N)=O)C(=O)N2)NC1=O | inactive | Active | 0.26 µM (≈ 0.769 µg/mL) | 2.08 µM (≈ 6.16 µg/mL) | 0.26 µM (≈ 0.769 µg/mL) | Active | Active | Active | 0.26 µM (≈ 0.769 µg/mL) | 0.52 µM (≈ 1.54 µg/mL) | 16.6 µM (≈ 49.2 µg/mL) | 4.16 µM (≈ 12.3 µg/mL) | inactive | inactive |  |  | 
C=C(NC(=O)[C@@H](NC(=O)[C@H](Cc1cnc[nH]1)NC(=O)[C@@H](NC(=O)[C@H](CO)NC(=O)[C@@H]1CSC(C)[C@@H]2NC(=O)[C@H](C)NC(=O)[C@@H](NC(=O)N(CCCCN)C(=O)[C@H](CCCCN)NC(=O)[C@@H](CCSC)NC(=O)[C@H](CC(N)=O)NC(=O)[C@@H]3CSC(C)[C@H](NC(=O)[C@H](CCCCN)NC(=O)[C@@H]4CSC(C)[C@H](NC(=O)[C@@H]5CSC[C@H](NC(=O)/C(=C/C)NC(=O)[C@@H](N)[C@@H](C)CC)C(=O)N[C@@H](CC(C)C)C(=O)NC(=C)C(=O)N[C@@H](CC(C)C)C(=O)N5)C(=O)N5CCC[C@H]5C(=O)NCC(=O)N4)C(=O)NCC(=O)N[C@@H](C)C(=O)N[C@@H](CC(C)C)C(=O)N[C@H](CCSC)C(=O)NCC(=O)N3)C(C)SC[C@H](NC2=O)C(=O)N[C@@H](Cc2cnc[nH]2)C(=O)N1)[C@@H](C)CC)C(C)C)C(=O)N[C@@H](CCCCN)C(=O)O (stereo partly specified) |  |  | 0.008 µM (≈ 0.0277 µg/mL) | 0.032 µM (≈ 0.111 µg/mL) | 0.008 µM (≈ 0.0277 µg/mL) |  |  |  | 0.016 µM (≈ 0.0555 µg/mL) | 0.065 µM (≈ 0.225 µg/mL) | 0.065 µM (≈ 0.225 µg/mL) | 0.26 µM (≈ 0.902 µg/mL) | Active | Active | Active | Active | 1.04 µM (≈ 3.61 µg/mL)
